Assay results published in ChEMBL document CHEMBL4842330, “New nimesulide derivatives with amide/sulfonamide moieties: Selective COX-2 inhibition and antitumor effects” (Eur J Med Chem, 2021).
The source made the active and inactive calls. The rule behind the calls is not given here.

Columns and labels:
MCF7 [1] = assay: Cytotoxicity against human MCF7 cells assessed as cell viability at 100 uM after 48 hrs by MTT assay relative to control; format: functional; details: read-out: Activity
Method in brief: (§1)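 Cells in exponential growth were seeded at 5 × 10⁴ cells/mL, held 24 h at 37 °C, then exposed to compound for 48 h. MTT was added to 1 mg/mL final for 2 h. Formazan was dissolved in DMSO and read at 570 nm, with 620 nm background subtraction. Final DMSO ≤1.0%; viability reported as percentage of control.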

HT-29 [2] = assay: Cytotoxicity against human HT-29 cells assessed as cell viability at 100 uM after 48 hrs by MTT assay relative to control; format: functional; details: read-out: Activity; method in brief: as §1
PC-3 [3] = assay: Cytotoxicity against human PC-3 cells assessed as cell viability at 100 uM after 48 hrs by MTT assay relative to control; format: functional; details: read-out: Activity; method in brief: as §1
HT-29 [4] = assay: Cytotoxicity against human HT-29 cells assessed as inhibition of cell growth after 48 hrs by SRB assay; format: functional, cell-based; details: HT-29, 48 h
Method in brief: (§2)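 Cells seeded at 5 × 10⁴ cells/mL were held 24 h, then treated 48 h across final concentrations of 0–200 µM. They were fixed with 10% TCA for 1 h at 4 °C and stained with 0.04% SRB for 30 min. Bound dye was washed with 1% acetic acid, solubilised in 10 mM Tris base (pH 10.5) and read at 565 nm. IC50 derived from concentration–response curves.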

HUVEC = assay: Cytotoxicity against human HUVEC cells assessed as inhibition of cell growth after 48 hrs by SRB assay; format: cell-based; method in brief: as §2
MCF7 [5] = assay: Cytotoxicity against human MCF7 cells assessed as inhibition of cell growth after 48 hrs by SRB assay; format: functional, cell-based; details: MCF7, 48 h; method in brief: as §2
PC-3 [6] = assay: Cytotoxicity against human PC-3 cells assessed as inhibition of cell growth after 48 hrs by SRB assay; format: functional, cell-based; details: PC-3, 48 h; method in brief: as §2
[7] = Inhibition of LPS-induced TNF alpha mRNA expression in mouse RAW264.7 cells at 20 uM by RT-qPCR analysis relative to control; format: functional
Method in brief: (§3)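 RAW264.7 cells were kept in high-glucose DMEM with 10% FBS. They were treated with compound alongside LPS stimulation. iNOS, TNF-α and IL-1β mRNA were quantified by qPCR using TaqMan probes, with β-actin as housekeeping gene, and expressed relative to LPS control. Final DMSO ≤1.0%.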

THP-1 [8] = assay: Antiinflammatory activity in LPS-stimulated human THP-1 cells assessed as suppression of PGE2 release at 100 uM incubated for 24 hrs by ELISA relative to control; format: functional
Method in brief: (§4)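 THP-1 monocytes were differentiated with PMA (10 ng/mL, 24 h) and rested 24 h PMA-free. They were then given compound alongside 1 µg/mL LPS for 24 h. PGE₂ in supernatants was measured by ELISA and normalised to the BCA total protein of viable cells. Final DMSO ≤1.0%; at least three independent biological replicates.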

[9] = biological target: T1, Prostaglandin G/H synthase 2 (Homo sapiens) (UniProt P35354); assay: Inhibition of human recombinant COX-2 at 1 uM using arachidonic acid as substrate preincubated for 10 mins followed by substrate addition relative to control
T1 sequence (whole entry): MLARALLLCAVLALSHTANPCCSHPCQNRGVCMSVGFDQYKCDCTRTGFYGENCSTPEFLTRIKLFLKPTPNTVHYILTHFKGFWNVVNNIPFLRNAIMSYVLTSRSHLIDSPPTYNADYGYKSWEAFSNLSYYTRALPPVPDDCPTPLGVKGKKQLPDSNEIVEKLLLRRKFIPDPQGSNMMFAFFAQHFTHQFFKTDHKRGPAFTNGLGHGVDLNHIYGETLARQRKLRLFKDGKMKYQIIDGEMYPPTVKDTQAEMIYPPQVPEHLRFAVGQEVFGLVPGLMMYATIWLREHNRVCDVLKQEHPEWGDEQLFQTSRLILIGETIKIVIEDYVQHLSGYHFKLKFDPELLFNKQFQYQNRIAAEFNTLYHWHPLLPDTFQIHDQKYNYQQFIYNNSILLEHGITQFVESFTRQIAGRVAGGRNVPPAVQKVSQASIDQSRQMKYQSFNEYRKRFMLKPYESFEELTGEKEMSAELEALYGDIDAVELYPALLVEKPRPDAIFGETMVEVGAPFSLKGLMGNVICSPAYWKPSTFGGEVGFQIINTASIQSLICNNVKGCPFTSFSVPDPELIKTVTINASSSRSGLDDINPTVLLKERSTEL

THP-1 [10] = assay: Antiinflammatory activity in LPS-stimulated human THP-1 cells assessed as suppression of PGE2 release at 50 uM incubated for 24 hrs by ELISA relative to control; format: functional; method in brief: as §4
RAW264.7 [11] = assay: Inhibition of LPS-induced NO release in mouse RAW264.7 cells at 50 uM when treated with compound and LPS simultaneously measured after 24 hrs by Griess reagent based assay relative to control; format: functional
Method in brief: (§5)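 RAW264.7 cells were plated at 4 × 10⁵ cells/mL in phenol-free medium and left 24 h. They then received compound together with LPS (1 µg/mL) for 24 h. Nitrite in supernatants was measured by the Griess reaction and normalised to BCA total protein of viable cells. 1400W at 20 µM served as positive control.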

[12] = Inhibition of LPS-induced IL-1 beta mRNA expression in mouse RAW264.7 cells at 50 uM by RT-qPCR analysis relative to control; format: functional; method in brief: as §3
[13] = biological target: COX-1 (Prostaglandin G/H synthase 1) (Homo sapiens, UniProt P23219); assay: Inhibition of human recombinant COX-1 at 10 uM using arachidonic acid as substrate preincubated for 10 mins followed by substrate addition relative to control; details: recombinant COX-1, probe arachidonic acid
[14] = Inhibition of LPS-induced IL-1 beta mRNA expression in mouse RAW264.7 cells at 20 uM by RT-qPCR analysis relative to control; format: functional; method in brief: as §3
[15] = Inhibition of LPS-induced TNF alpha mRNA expression in mouse RAW264.7 cells at 50 uM by RT-qPCR analysis relative to control; format: functional; method in brief: as §3
THP-1 [16] = assay: Antiinflammatory activity in LPS-stimulated human THP-1 cells assessed as suppression of COX-2 mRNA expression at 100 uM incubated for 24 hrs by ELISA relative to control; format: functional; details: in the assay text read “by qPCR” for “by ELISA”
Method in brief: (§6)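 THP-1 monocytes plated at 1 × 10⁶ cells/mL, differentiated with 10 ng/mL PMA for 24 h, then rested 24 h in PMA-free medium. Cells were treated with compound and LPS stimulation. COX mRNA was quantified by qPCR with TaqMan probes against β-actin as housekeeping gene. Compound stocks in DMSO, final DMSO ≤1.0%.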

RAW264.7 [17] = assay: Inhibition of LPS-induced NO release in mouse RAW264.7 cells at 20 uM when treated with compound and LPS simultaneously measured after 24 hrs by Griess reagent based assay relative to control; format: functional; method in brief: as §5
THP-1 [18] = assay: Antiinflammatory activity in LPS-stimulated human THP-1 cells assessed as suppression of COX-2 mRNA expression at 50 uM incubated for 24 hrs by ELISA relative to control; format: functional; details: in the assay text read “by qPCR” for “by ELISA”; method in brief: as §6
MCF7 [19] = assay: Induction of apoptosis in human MCF7 cells assessed as downregulation of Bcl-2 protein expression at 10 to 25 uM measured after 24 hrs by Western blot analysis; details: dose 10-25 µM
MCF7 [20] = assay: Induction of apoptosis in human MCF7 cells assessed as upregulation of BAX protein expression measured after 24 hrs by Western blot analysis; format: functional, cell-based
Method in brief: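 MCF-7 cells seeded at 1 × 10⁶ cells/mL were exposed to compound for 24 h and lysed in RIPA buffer. Lysates were quantified by BCA, equally loaded, and run on a 12% SDS gel with 4% stacking gel. Blots were probed at 4 °C for BAX, BCL-2 and β-actin, then with HRP secondary, and detected by chemiluminescence. Band densitometry reported as relative change versus control.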

MCF7 [21] = assay: Inhibition of colony formation in human MCF7 cells assessed as decrease in colonies incubated for 14 days by crystal violet staining based clonogenic assay; format: functional, cell-based; details: time 14.0 day
Method in brief: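 MCF-7 cells seeded at 5 × 10² per well were allowed to attach for 24 h. Compound was then applied at increasing concentrations, with medium and compound renewed every 2 days for 14 days. Colonies were fixed in 75% methanol/25% acetic acid for 30 min, stained with 0.5% crystal violet for 30 min, and counted.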

MCF7 [22] = assay: Induction of apoptosis in human MCF7 cells assessed as increase in BAX/Bcl-2 ratio at 10 to 25 uM measured after 24 hrs by Western blot analysis; details: dose 10-25 µM
RAW264.7 [23] = assay: Inhibition of LPS-induced iNOS mRNA expression in mouse RAW264.7 cells assessed as downregulation of iNOS mRNA expression at 50 uM by RT-qPCR analysis relative to control; format: functional, cell-based; method in brief: as §3
[24] = Inhibition of LPS-induced iNOS mRNA expression in mouse RAW264.7 cells assessed as downregulation of iNOS mRNA expression at 20 uM by RT-qPCR analysis relative to control; format: functional; method in brief: as §3

Sequence of COX-1 (Prostaglandin G/H synthase 1) (P23219 whole entry): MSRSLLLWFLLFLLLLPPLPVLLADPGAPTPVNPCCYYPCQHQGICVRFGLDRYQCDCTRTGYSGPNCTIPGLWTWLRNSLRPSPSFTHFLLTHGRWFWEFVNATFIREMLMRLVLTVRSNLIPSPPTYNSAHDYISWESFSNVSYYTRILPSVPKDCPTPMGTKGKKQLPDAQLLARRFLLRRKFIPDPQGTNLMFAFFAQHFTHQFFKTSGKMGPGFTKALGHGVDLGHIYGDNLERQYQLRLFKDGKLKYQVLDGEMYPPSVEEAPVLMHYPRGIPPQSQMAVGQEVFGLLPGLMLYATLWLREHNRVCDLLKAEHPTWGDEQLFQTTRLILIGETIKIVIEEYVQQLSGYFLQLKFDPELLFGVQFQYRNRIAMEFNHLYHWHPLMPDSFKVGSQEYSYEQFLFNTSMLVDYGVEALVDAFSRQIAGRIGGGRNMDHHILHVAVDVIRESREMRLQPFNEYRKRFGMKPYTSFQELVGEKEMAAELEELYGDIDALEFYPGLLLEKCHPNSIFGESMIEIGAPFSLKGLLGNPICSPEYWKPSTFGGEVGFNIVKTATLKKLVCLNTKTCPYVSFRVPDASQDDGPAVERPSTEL

SMILES | viability at 100 µM (MCF7 [1]) | viability at 100 µM (HT-29 [2]) | viability at 100 µM (PC-3 [3]) | also measured
CCOc1cc(NC(=O)c2cccc([N+](=O)[O-])c2)ccc1NS(C)(=O)=O | 90.8% | 70.4% | 90.2% | 
CC(C)Oc1cc(NC(=O)c2ccc(C(N)=O)cc2)ccc1NS(C)(=O)=O | 61.9% | 79.4% | 49.8% | 
CCOc1cc(NC(=O)c2ccccc2[N+](=O)[O-])ccc1NS(C)(=O)=O | 122% | 112% | 100% | 
COc1ccc(C(=O)Nc2ccc(NS(C)(=O)=O)c(OC(C)C)c2)c([N+](=O)[O-])c1 | 63.5% | 111% | 94.2% | 
CS(=O)(=O)Nc1ccc(NC(=O)c2ccc(C(N)=O)cc2)cc1Oc1ccccc1 | 53.1% | 64.4% | 88.7% | 
CCOc1cc(NS(=O)(=O)c2cccc([N+](=O)[O-])c2)ccc1NS(C)(=O)=O | 127% | 116% | 75.5% | 
CCOc1cc(NC(=O)c2ccc(F)cc2)ccc1NS(C)(=O)=O | 64.4% | 80.1% | 90% | 
COc1ccc(C(=O)Nc2ccc(NS(C)(=O)=O)c(OC(C)C)c2)cc1 | 153% | 67.9% | 65.8% | 
COc1cccc2c1C(=O)c1c(O)c3c(c(O)c1C2=O)C[C@@](O)(C(=O)CO)C[C@@H]3O[C@H]1C[C@H](N)[C@H](O)[C@H](C)O1 [DOXORUBICIN] | 14.1% | 21% | 11.8% | IC50 (HT-29 [4]): 0.15 µM; IC50 (HUVEC): 0.1 µM; IC50 (MCF7 [5]): 0.16 µM; IC50 (PC-3 [6]): 16.9 µM
COc1ccc(S(=O)(=O)Nc2ccc(NS(C)(=O)=O)c(OC(C)C)c2)cc1 | 130% | 102% | 68.6% | 
CCOc1cc(NC(=O)c2ccc([N+](=O)[O-])cc2)ccc1NS(C)(=O)=O | 116% | 114% | 84.8% | 
CC(C)Oc1cc(NS(=O)(=O)c2ccc(F)cc2)ccc1NS(C)(=O)=O | 130% | 92.9% | 75.5% | 
CCOc1cc(NS(=O)(=O)c2ccc([N+](=O)[O-])cc2)ccc1NS(C)(=O)=O | 119% | 118% | 65.7% | inhibition at 20 µM [7]: 46%; Activity (THP-1 [8]): 44%; inhibition [9]: 88%; Activity (THP-1 [10]): 77%; inhibition at 50 µM (RAW264.7 [11]): 68%; inhibition at 50 µM [12]: 22%; inhibition at 10 µM [13]: 21%; inhibition at 20 µM [14]: 39%; inhibition at 50 µM [15]: 22%; Activity (THP-1 [16]): 60%; inhibition at 20 µM (RAW264.7 [17]): 40.7%; Activity (THP-1 [18]): 47%
CC(C)Oc1cc(NC(=O)c2ccc([N+](=O)[O-])cc2)ccc1NS(C)(=O)=O | 101% | 124% | 81% | 
CC(C)Oc1cc(NS(=O)(=O)c2ccc([N+](=O)[O-])cc2)ccc1NS(C)(=O)=O | 57.9% | 75.4% | 91.4% | 
CCOc1cc(NS(=O)(=O)c2ccccc2[N+](=O)[O-])ccc1NS(C)(=O)=O | 139% | 133% | 77.9% | 
CS(=O)(=O)Nc1ccc(NC(=O)c2ccc(F)cc2)cc1Oc1ccccc1 | 22.2% | 33.1% | 24.8% | IC50 (HT-29 [4]): 9.24 µM; IC50 (HUVEC): > 200 µM; Activity (MCF7 [19]): Active; Activity (MCF7 [20]): Dose-Dependent Effect; inhibition (MCF7 [21]): Dose-Dependent Effect; IC50 (MCF7 [5]): 11.3 µM; Activity (MCF7 [22]): Active; IC50 (PC-3 [6]): > 100 µM
CC(C)Oc1cc(NC(=O)c2ccc(F)cc2)ccc1NS(C)(=O)=O | 110% | 49.6% | 79.4% | inhibition at 20 µM [7]: 44%; Activity (THP-1 [8]): 68%; inhibition [9]: 72.8%; inhibition (RAW264.7 [23]): Active; Activity (THP-1 [10]): 67%; inhibition at 50 µM (RAW264.7 [11]): 46.4%; inhibition at 20 µM [24]: 40%; inhibition at 50 µM [12]: 51%; inhibition at 10 µM [13]: 27.2%; inhibition at 20 µM [14]: 45%; inhibition at 50 µM [15]: 57%; Activity (THP-1 [16]): 61%; inhibition at 20 µM (RAW264.7 [17]): 43%; Activity (THP-1 [18]): 53%
